{"source": "paper PMC7425103", "about": "(Drug Design, Development and Therapy, 2020)", "type_in_all_cases": "cell-based, human", "key": {"[1]": {"tested_on": "MCF-7 (breast cancer) cell line", "assay": "MTT anticancer", "details": "ratio of IC50 values vs reference CA-4", "in_short": "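ATCC MCF-7 cells were grown in DMEM with 10% FBS and penicillin/streptomycin. After trypsin detachment they were seeded at 1000–2000 cells/well and held 34 hours at 37°C in 5% CO2. Test compound was added at 0.1, 1, 10, 25 and 100 μM for 72 hours. Then 5% MTT was added for 2 h at 37°C, formazan was dissolved in isopropanol, and absorbance was read at 570 nm. Viability was expressed as % of control and IC50 derived by curve fitting.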"}, "[2]": {"tested_on": "Hep G2 (hepatocellular liver carcinoma) cell line", "assay": "MTT anticancer", "details": "ratio of IC50 values vs reference CA-4"}, "MCF-7 cell line [3]": {"tested_on": "MCF-7 cell line", "assay": "Cell cycle analysis by DNA flow cytometry", "details": "MCF-7, at IC50"}, "MCF-7 cell line [4]": {"tested_on": "MCF-7 cell line", "assay": "Annexin V-FITC/PI staining apoptosis assay", "details": "MCF-7, at IC50, 24 hours", "in_short": "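MCF-7 cells were seeded at 4 x 10^6/well and exposed to the test compound for 24 hours. Cells were washed three times with ice-cold PBS and resuspended in PBS. They were then stained with Annexin V-FITC and PI from a kit for 15 minutes at room temperature in the dark, and analysed by flow cytometry.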"}}}
{"smiles": "COc1cc(/C=C/C(=O)c2ccc(NC(=O)c3ccccc3CN3C(=O)c4ccccc4C3=O)cc2)cc(OC)c1OC", "note": "[Compound 7j, (E)-2-((1,3-Dioxoisoindolin-2-Yl)Methyl)-N-(4-(3-(3,4,5-Trimethoxyphenyl)Acryloyl)Phenyl)Benzamide]", "values": [{"measurement": "fold anticancer activity relative to CA-4, MCF-7", "setting": "[1]", "value": 2.57, "unit": "fold"}, {"measurement": "fold anticancer activity relative to CA-4, Hep G2", "setting": "[2]", "value": 4.51, "unit": "fold"}, {"measurement": "apoptosis at preG1 phase, times higher than entinostat", "setting": "MCF-7 cell line [3]", "value": 1.04, "unit": "times"}, {"measurement": "cell accumulation percentage at G2/M phase, fold higher than CA-4", "setting": "MCF-7 cell line [3]", "value": 1.05, "unit": "fold"}, {"measurement": "percentage of cells at G2/M, folds higher than entinostat", "setting": "MCF-7 cell line [3]", "value": 1.53, "unit": "fold"}, {"measurement": "cell necrosis, fold increase compared to untreated control", "setting": "MCF-7 cell line [4]", "value": 2.09, "unit": "fold"}, {"measurement": "early apoptotic cell population, fold more than untreated control", "setting": "MCF-7 cell line [4]", "value": 14.36, "unit": "fold"}, {"measurement": "late apoptotic cells population, folds increase vs untreated control", "setting": "MCF-7 cell line [4]", "value": 44.60, "unit": "fold"}]}
